Laboratory results: article PMC9043769 (RSC Advances, 2021)
Where two headings read alike, the source gives them in different places.

Columns and labels:
[1] = system: BJ human foreskin fibroblasts; experiment: alamarBlue; assay type: cell-based; conditions: read-out: IC50, after 72 h incubation, BJ, normal fibroblasts
Summary of the method: (§1)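 CEM cells grown in RPMI 1640 with 20% FBS; G-361 and BJ cells in DMEM with 10% FBS. All media had 2 mM L-glutamine and 1% penicillin-streptomycin, 37 °C, 5% CO2. Six concentrations of compound, 0.2–50 μM (3× dilution), were applied for 72 h, with a resazurin (alamarBlue) read-out. IC50 came from means of at least two or three independent experiments in triplicate or quadruplicate.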

[2] = system: MDA-MB-231 (ER− breast adenocarcinoma) cells; experiment: MTT cytotoxicity assay, 72 h; assay type: cell-based, human; conditions: read-out: IC50, after 72 h incubation, MDA-MB-231
Summary of the method: (§2)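 Cell lines (ATCC) grown in DMEM with […], 10% FCS and antibiotic–antimycotic at 37 °C, 5% CO2. […] IC50 was calculated from means of at least two or three independent experiments in triplicate or quadruplicate.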

[3] = system: MCF-7 (ER+ breast adenocarcinoma) cells; experiment: MTT cytotoxicity assay, 72 h; assay type: cell-based, human; conditions: for IC50: read-out: IC50, after 72 h incubation, MCF-7
Summary of the method: as §2

[4] = system: A549 lung adenocarcinoma cells; experiment: MTT cytotoxicity assay, 72 h; assay type: cell-based, human; conditions: read-out: IC50, after 72 h incubation, A549
Summary of the method: as §2

[5] = system: CEM T-lymphoblastic leukemia cells; experiment: alamarBlue; assay type: cell-based, human; conditions: read-out: IC50, after 72 h incubation, CEM
Summary of the method: as §1

[6] = system: PC-3 prostate cancer cells; experiment: MTT cytotoxicity assay, 72 h; assay type: cell-based, human
Summary of the method: as §2

[7] = system: HT-29 colon adenocarcinoma cells; experiment: MTT cytotoxicity assay, 72 h; assay type: cell-based, human; conditions: read-out: IC50, after 72 h incubation, HT-29
Summary of the method: as §2

[8] = system: MRC-5 normal fetal lung fibroblasts; experiment: MTT cytotoxicity assay, 72 h; assay type: cell-based, human; conditions: read-out: IC50, after 72 h incubation, MRC-5
[9] = system: G-361 malignant melanoma cells; experiment: alamarBlue; assay type: cell-based, human; conditions: read-out: IC50, after 72 h incubation, G-361
Summary of the method: as §1

[10] = system: HeLa cervical carcinoma cells; experiment: MTT cytotoxicity assay, 72 h; assay type: cell-based, human
Summary of the method: as §2

| Structure (SMILES) | IC50 [1] | IC50 ([2]; MTT, 72 h) | IC50 ([3]; MTT, 72 h) | IC50 ([4]; MTT, 72 h) | IC50 [5] | IC50 ([6]; read-out: IC50, after 72 h incubation, PC-3, MTT) | IC50 ([7]; MTT, 72 h) | IC50 ([8]; MTT, 72 h, normal cells) | IC50 [9] | IC50 ([10]; read-out: IC50, after 72 h incubation, HeLa, MTT) | IC50 ([2]; Homo sapiens, MDA-MB-231, 72 h) | IC50 ([3]; Homo sapiens, MCF7, 72 h) | Toxicity toward MCF-7 tumor cells (in words) ([3]; MTT, 72 h) | IC50 ([4]; Homo sapiens, A549, 72 h) | IC50 ([6]; Homo sapiens, read-out: IC50, after 72 h incubation, PC-3) | IC50 ([7]; Homo sapiens, HT-29, 72 h) | IC50 ([8]; Homo sapiens, MRC5, 72 h) | IC50 ([10]; Homo sapiens, HeLa, read-out: IC50, after 72 h incubation, HeLa) |
| --- | --- | --- | --- | --- | --- | --- | --- | --- | --- | --- | --- | --- | --- | --- | --- | --- | --- | --- |
| N.N.[Cl][Pt][Cl] [Cis-Pt, cisplatin] | 9.6 µM | 2.6 µM | 1.6 µM | 3.2 µM | 0.8 µM | 4.5 µM | 4.1 µM | 0.2 µM | 4.5 µM | 2.1 µM | – | – | – | – | – | – | – | – |
| C[C@]12CCC(=O)C(O)=C1CC[C@@H]1[C@@H]2CC[C@]2(C)C(=O)CC[C@@H]12 [For, formestane] | – | – | – | – | – | – | – | – | – | – | 19.6 µM | > 100 µM | no toxicity | 38.6 µM | 26.4 µM | > 100 µM | > 100 µM | 3.4 µM |
